Data reported in ChEMBL document CHEMBL4828728, “Antiplasmodial 2-thiophenoxy-3-trichloromethyl quinoxalines target the apicoplast of Plasmodium falciparum” (Eur J Med Chem, 2021).
Calls of active or inactive are those of the source. No cut-off for these calls is given here.

Key:
[1] = Selectivity index, ratio of CC50 for cytotoxicity against human HepG2 cells to EC50 for antiplasmodial activity against multidrug-resistant Plasmodium falciparum K1 infected in human erythrocytes; assay type: toxicity, cell-based; settings: read-out: Ratio CC50/EC50
[2] = Aqueous solubility of the compound; assay type: physicochemical; settings: buffer
[3] = Cytotoxicity against human HepG2 cells assessed as reduction in cell viability measured after 72 hrs by MTT assay; assay type: cell-based
How it was run: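 HepG2 in MEM with 10% FBS, 5×10³ cells/well; 24 h attachment, then serial dilutions (DMSO <0.5% final) for 72 h at 37 °C, wells checked for precipitate. MTT 0.5 mg/mL for 2 h, formazan in DMSO, A570 with 630 nm reference. Viability versus untreated; doxorubicin positive control; CC50 from dose-response curve, triplicates, mean of three independent experiments.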

Plasmodium falciparum [4] = experiment: Antiplasmodial activity against multidrug-resistant Plasmodium falciparum K1 infected in human erythrocytes assessed as reduction in parasite growth incubated for 72 hrs by SYBR green I fluorescence based assay; assay type: functional, organism-based; settings: K1, Erythrocyte
Plasmodium falciparum [5] = experiment: Inhibition of apicoplast development in Plasmodium falciparum 3D7 assessed as delayed death phenotype at 0.3 uM measured during 48 hrs of three cycles of parasite development by SYBR green I based fluorescence assay; assay type: functional, organism-based
How it was run: (§1)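 3D7 cultures held at 0.3 μM or DMSO across three 48 h cycles, diluted 1/10 each cycle. At 48, 96 and 144 h, aliquots were lysed in SYBR Green I buffer (Tris pH 7.5, EDTA, saponin, Triton X-100) for 1 h at room temperature in the dark. Fluorescence read at 485/538 nm; growth expressed as treated/untreated ratio, n=3, SD.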

[6] = Aqueous solubility of the compound assessed as precipitation of the compound at >1.9 uM; assay type: physicochemical; settings: buffer
Plasmodium falciparum [7] = experiment: Inhibition of apicoplast biogenesis in Plasmodium falciparum 3D7 assessed as loss of apicoplast at 0.3 uM measured after 48 hrs by DAPI/TPT staining based epifluorescence microscopic analysis; assay type: functional, organism-based
How it was run: (§2)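 Sorbitol-synchronized (5%) 3D7 blood-stage cultures expressing HA-tagged TPT, grown in RPMI-HEPES with 5% AlbuMAX II, 2% hematocrit, 1% O2/5% CO2, 37 °C; exposed 48 h to 0.3 μM or DMSO. Fixed in 4% PFA/0.0075% glutaraldehyde, Triton-permeabilized, stained with anti-HA plus Alexa 488 secondary and DAPI; imaged by epifluorescence with DIC.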

Plasmodium falciparum [8] = experiment: (§3) Inhibition of apicoplast development in hepatic stage of Plasmodium falciparum NF135 infected in human hepatocytes assessed as condensation of apicoplast protein ACP signal incubated for 3 hrs with daily replacement of fresh medium containing compound until day 6 post infection by confocal microscopy; assay type: functional, organism-based; settings: time 6.0 day
How it was run: (§4)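 Primary human hepatocytes infected with NF135 sporozoites (30,000/well), drug present from infection, washed at 3 h and renewed daily until fixing at day 6 (4% PFA). Apicoplast stained with anti-ACP antibody, parasites with anti-HSP70, DNA with DAPI, imaged by confocal microscopy. 100 parasites scored as normal or partially/completely altered apicoplast, given as percentage distribution.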

Plasmodium falciparum [9] = experiment: as §3, with “proportion of schizonts with partial and complete alteration” for “condensation”, “apicoplast” for “apicoplast protein ACP”, “signal at 30 uM” for “signal”; assay type: functional; parameters: scale not given: the % may be the effect or the level left; settings: time 6 day; how it was run: as §4
Plasmodium falciparum [10] = experiment: Antiplasmodial activity against Plasmodium falciparum 3D7 assessed as reduction in parasite development by measuring defect in parasite replication at 0.3 uM measured after 48 hrs by DAPI/TPT staining based epifluorescence microscopic analysis; assay type: functional, organism-based; how it was run: as §2
Plasmodium falciparum [11] = experiment: Antiplasmodial activity against Plasmodium falciparum 3D7 assessed as reduction in parasite development by measuring enriched culture in mid trophozite parasites at 0.3 uM measured after 48 hrs by DAPI/TPT staining based epifluorescence microscopic analysis; assay type: functional, organism-based; how it was run: as §2
Plasmodium falciparum [12] = experiment: Inhibition of apicoplast development in Plasmodium falciparum 3D7 assessed as reduction in parasite growth at 0.3 uM measured during 48 hrs of first cycle of parasite development by SYBR green I based fluorescence assay; assay type: functional, organism-based; how it was run: as §1
[13] = Genotoxicity in human HepG2 cells assessed as induction of alkali labile sites at 28 uM measured after 2 to 72 hrs by alkali comet assay; assay type: cell-based; settings: hepg2, 28 µM, time 2-72 hrs
How it was run: (§5)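 HepG2 (passage 11-15, EMEM with 10% FBS) exposed to 5.6 or 28 μM for 2 h or 72 h; vehicle 0.5% DMSO; 1 mM MMS 2 h positive control. Alkaline comet: lysis pH 10 at 4 °C 1 h, unwinding 40 min at pH >13, electrophoresis 1 V/cm 20 min. DAPI staining, % tail DNA; median of 50 comets per duplicate gel, mean of three experiments ±SD.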

Plasmodium falciparum [14] = experiment: Antiplasmodial activity against Plasmodium falciparum NF135 sporozoites infected in human hepatocytes assessed as reduction in parasite size without affecting parasite number incubated for 3 hrs with daily replacement of fresh medium containing compound until day 6 post infection by fluorescence microscopic analysis; assay type: functional, organism-based; settings: Hepatocyte, time 6.0 day
How it was run: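 Cryopreserved primary human hepatocytes seeded at 80,000/well on collagen I in supplemented William's E, then infected with 30,000 NF135 sporozoites/well from A. stephensi salivary glands. Plates centrifuged 10 min, serial drug dilutions added at infection, washed at 3 h, drug medium renewed daily. Fixed day 6 in 4% PFA, EEFs stained with anti-HSP70 plus DAPI, counted by fluorescence microscopy or high-content imaging.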

[15] = Genotoxicity in human HepG2 cells assessed as induction of DNA strand breaks at 28 uM measured after 2 to 72 hrs by alkali comet assay; assay type: cell-based; settings: hepg2, 28 µM, time 2-72 hrs; how it was run: as §5
[16] = Cytotoxicity against CHO cells assessed as reduction in cell viability measured after 24 hrs by MTT assay; assay type: cell-based, Cricetulus griseus; settings: chinese hamster
How it was run: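 CHO cells grown in RPMI with 10% FBS; 5×10³ cells/well, 24 h attachment, then compound dilutions (DMSO <0.5% final) for 24 h at 37 °C. Precipitate check, MTT 0.5 mg/mL 2 h, DMSO solubilization, A570/630. Percent viability against untreated; doxorubicin control; CC50 from dose-response, triplicates, mean of three independent experiments.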

Plasmodium falciparum [17] = experiment: Inhibition of apicoplast biogenesis in Plasmodium falciparum 3D7 assessed as reduction in apicoplast development, elongation and branching at 0.3 uM measured after 48 hrs by DAPI/TPT staining based epifluorescence microscopic analysis; assay type: functional, organism-based; how it was run: as §2
[18] = Toxicity in human hepatocytes assessed as reduction in nuclei number up to 30 uM by microscopic analysis; assay type: cell-based, Hepatocyte
How it was run: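 Cryopreserved primary human hepatocytes, 80,000 per collagen-coated well in William's E medium, inoculated with 30,000 NF135 sporozoites/well and centrifuged. Serial drug dilutions added with sporozoites, renewed daily until 4% PFA fixation at day 6. Stained with anti-HSP70 and DAPI; hepatocyte nuclei counted across scanned microscopic fields, treated versus control.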

[19] = Genotoxicity in human HepG2 cells assessed as induction of alkali labile sites at 5.6 uM measured after 2 to 72 hrs by alkali comet assay; assay type: cell-based; settings: hepg2, 5.6 µM, time 2-72 hrs; how it was run: as §5
[20] = Cytotoxicity against African green monkey Vero cells assessed as reduction in cell viability measured after 48 hrs by MTT assay; assay type: cell-based; settings: chlorocebus sabaeus
How it was run: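 Vero cells in MEM with 10% FBS; 5×10³ cells/well, 24 h attachment, then compound dilutions (DMSO <0.5% final) for 48 h at 37 °C. Precipitate check, MTT 0.5 mg/mL 2 h, DMSO solubilization, A570/630. Viability relative to untreated; doxorubicin control; CC50 from dose-response, triplicates, mean of three independent experiments.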

[21] = Genotoxicity in human HepG2 cells assessed as induction of DNA strand breaks at 5.6 uM measured after 2 to 72 hrs by alkali comet assay; assay type: cell-based; settings: hepg2, 5.6 µM, time 2-72 hrs; how it was run: as §5
Plasmodium falciparum [22] = experiment: Antiplasmodial activity against Plasmodium falciparum 3D7; assay type: functional, organism-based
[23] = Genotoxicity in human HepG2 cells assessed as induction of alkali labile sites at 1 mM measured after 2 hrs by alkali comet assay; settings: hepg2, 1000 µM
[24] = Genotoxicity in human HepG2 cells assessed as induction of DNA strand breaks at 1 mM measured after 2 hrs by alkali comet assay; settings: hepg2, 1000 µM

| Compound | selectivity ratio [1] | solubility [2] | CC50 at 72 h [3] [µM] | EC50 (Plasmodium falciparum [4]) [µM] | other results |
| --- | --- | --- | --- | --- | --- |
| O=[N+]([O-])c1ccc(Sc2nc3ccccc3nc2C(Cl)(Cl)Cl)cc1 | 79.6 | Soluble | 19.9 | 0.25 | – |
| Cc1nc2ccccc2nc1Sc1ccccc1 | – | – | > 25 | > 50 | Activity (Plasmodium falciparum [5]): inactive |
| C[C@H]1c2cccc(O)c2C(=O)C2=C(O)[C@]3(O)C(=O)C(C(N)=O)=C(O)[C@@H](N(C)C)[C@@H]3[C@@H](O)[C@@H]21 [DOXYCYCLINE] | 3.3 | – | – | 6 | – |
| CCN(CC)CCCC(C)Nc1ccnc2cc(Cl)ccc12 (configuration not stated) [CHLOROQUINE] | – | – | – | 0.8 | – |
| COc1ccc(Cl)c(Sc2nc3ccccc3nc2C(Cl)(Cl)Cl)c1 | 127 | Soluble | 58.4 | 0.46 | – |
| ClC(Cl)(Cl)c1nc2ccccc2nc1Sc1ccc(Br)cc1 | 93 | Soluble | 42.2 | 0.46 | – |
| COc1ccccc1Sc1nc2ccccc2nc1C(Cl)(Cl)Cl | 56.8 | Soluble | 42.6 | 0.74 | – |
| Clc1ccc(Sc2nc3ccccc3nc2C(Cl)(Cl)Cl)cc1 | 77.2 | – | – | 0.5 | – |
| FC(F)(F)Oc1ccc(Sc2nc3ccccc3nc2C(Cl)(Cl)Cl)cc1 | 58.3 | Soluble | 21 | 0.36 | – |
| O=C1C(O)=C([C@H]2CC[C@H](c3ccc(Cl)cc3)CC2)C(=O)c2ccccc21 [ATOVAQUONE] | – | – | > 15.6 | 0.001 | – |
| FC(F)(F)c1ccc(Sc2nc3ccccc3nc2C(Cl)(Cl)Cl)cc1 | 59.8 | Soluble | 29.9 | 0.5 | – |
| COc1ccc(Sc2nc3ccccc3nc2C(Cl)(Cl)Cl)cc1 | > 3 | – | > 1.9 | 0.65 | solubility [6]: Insoluble |
| Clc1ccc(Sc2nc3ccccc3nc2C(Cl)(Cl)Cl)c(Cl)c1 | > 34.7 | Soluble | > 31.2 | 0.9 | – |
| Cc1ccc(Sc2nc3ccccc3nc2C(Cl)(Cl)Cl)cc1 | 46.5 | Soluble | 69.7 | 1.5 | – |
| Clc1ccccc1Sc1nc2ccccc2nc1C(Cl)(Cl)Cl | 73.8 | Soluble | 36.9 | 0.5 | – |
| ClC(Cl)(Cl)c1nc2ccccc2nc1Sc1ccccc1 | 175 | Soluble | 56 | 0.32 | inhibition (Plasmodium falciparum [7]): Active; inhibition (Plasmodium falciparum [8]): Active; Activity (Plasmodium falciparum [9]): 93%; Activity (Plasmodium falciparum [10]): Active; Activity (Plasmodium falciparum [11]): Active; Activity (Plasmodium falciparum [12]): Active; Activity [13]: Non-Toxic; Activity (Plasmodium falciparum [14]): Dose-Dependent Effect; Activity [15]: Non-Toxic; Activity (Plasmodium falciparum [5]): Active; CC50 at 24 h [16]: 58.5 µM; inhibition (Plasmodium falciparum [17]): Active; Activity [18]: Non-Toxic; Activity [19]: Non-Toxic; CC50 at 48 h [20]: 63.5 µM; Activity [21]: Non-Toxic |
| FC(F)(F)c1nc2ccccc2nc1Sc1ccccc1 | – | – | > 50 | > 50 | – |
| Fc1ccc(Sc2nc3ccccc3nc2C(Cl)(Cl)Cl)cc1 | 85.6 | Soluble | 30.8 | 0.36 | – |
| Fc1ccccc1Sc1nc2ccccc2nc1C(Cl)(Cl)Cl | 127 | Soluble | 40.5 | 0.32 | – |
| Fc1cccc(Sc2nc3ccccc3nc2C(Cl)(Cl)Cl)c1 | 116 | Soluble | 35.9 | 0.31 | – |
| c1ccc(Sc2cnc3ccccc3n2)cc1 | – | – | > 50 | > 50 | – |
| Oc1cc(Cl)ccc1Oc1ccc(Cl)cc1Cl [TRICLOSAN] | – | – | – | – | EC50 (Plasmodium falciparum [22]): 1.55 µM |
| Clc1cccc(Sc2nc3ccccc3nc2C(Cl)(Cl)Cl)c1Cl | 112 | Soluble | 34.6 | 0.31 | – |
| Clc1cccc(Sc2nc3ccccc3nc2C(Cl)(Cl)Cl)c1 | 93.4 | Soluble | 38.3 | 0.41 | – |
| COS(C)(=O)=O [METHANESULFONIC ACID METHYL ESTER] | – | – | – | – | Activity [23]: Toxic; Activity [24]: Toxic |
